Where two headings read alike, the source gives them in different places.
What was measured:
[1] = molecular target: T1, human norepinephrine transporter (hNET) (Homo sapiens, UniProt P23975); experiment: Saturation binding assays with [^3H]mazindol and C6-hNET membranes; conditions: C6-hNET cell membranes, n = 4
In short: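 The membranes were C6-hNET cell membranes, 100,000 × g pellets in 50 mM Tris/120 mM NaCl/5 mM KCl, pH 7.4, from different batches. Protein was measured by Lowry with BSA standards. Eight [3H]mazindol concentrations (0.25–25 nM) were tested, with specific binding in triplicate at each. A one-site binding nonlinear fit gave KD (nM) and Bmax (fmol/mg protein).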

[2] = molecular target: T1, human norepinephrine transporter (hNET); experiment: Saturation transport kinetics assays with intact C6-hNET cells; type: cell-based; conditions: for Vmax / Km: intact C6-hNET cells, 5 min, 37 °C, mean ± SD, n = 4 or 5
[3] = system: norepinephrine transporter (NET); experiment: NET transport kinetics / neuronal uptake in isolated perfused rat hearts; conditions: isolated rat heart, ratio of Vmax and Km estimates
[4] = system: norepinephrine transporter (NET); conditions: isolated rat heart, cited from earlier work
[5] = molecular target: T1, human norepinephrine transporter (hNET); experiment: Competitive inhibition of [^3H]mazindol binding to C6-hNET cell membranes
In short: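 Rat C6 glioma cells stably expressing human NET were Dounce-homogenized, and membranes were pelleted at 100,000 × g and resuspended in 50 mM Tris, 120 mM NaCl, 5 mM KCl, pH 7.4. Each assay used 70–100 μg protein. Radioligand was [3H]mazindol, with desipramine defining nonspecific binding. Ten inhibitor concentrations were run in quadruplicate and normalized to % specific binding. A one-site competition fit gave IC50, converted to Ki by Cheng-Prusoff using the mean saturation KD.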

[6] = earlier studies, reference not given; cited from earlier work
[7] = [^3H]mazindol, homogenized C6-hNET cell membranes, Cheng-Prusoff, mean ± SD, n = 4 or 5

T1 sequence (P23975 whole entry): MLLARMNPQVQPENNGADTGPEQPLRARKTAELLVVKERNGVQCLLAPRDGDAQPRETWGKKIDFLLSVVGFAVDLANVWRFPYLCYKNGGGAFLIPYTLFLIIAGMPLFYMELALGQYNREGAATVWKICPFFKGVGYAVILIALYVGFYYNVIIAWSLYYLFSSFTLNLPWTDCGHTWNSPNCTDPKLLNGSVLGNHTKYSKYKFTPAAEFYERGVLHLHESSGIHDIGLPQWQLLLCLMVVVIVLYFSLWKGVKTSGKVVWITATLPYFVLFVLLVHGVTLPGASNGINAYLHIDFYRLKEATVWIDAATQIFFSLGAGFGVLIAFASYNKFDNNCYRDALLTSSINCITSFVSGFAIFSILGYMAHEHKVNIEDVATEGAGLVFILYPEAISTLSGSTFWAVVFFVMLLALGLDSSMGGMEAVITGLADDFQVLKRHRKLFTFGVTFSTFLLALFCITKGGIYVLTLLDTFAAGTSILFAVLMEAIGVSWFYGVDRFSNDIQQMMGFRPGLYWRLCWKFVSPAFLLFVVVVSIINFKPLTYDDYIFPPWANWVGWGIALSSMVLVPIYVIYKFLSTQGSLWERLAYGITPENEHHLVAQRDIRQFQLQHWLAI

With `OC1(c2ccc(Cl)cc2)c2ccccc2C2=NCCN21` (stereo not drawn) [[^3H]mazindol, [4′-^3H]Mazindol] the Bmax [1] was 457 ± 31 fmol/mg protein and the Kd [1] was 0.0012 µM.
In the case of `N=[11C](N)NCCc1cccc(O)c1` [MHPG, [^11C]meta-hydroxyphenethylguanidine], the “Vmax relative to PHPG” value ([2]; C6-hNET cells, comparator PHPG) is reported as 2.4 times higher and the Vmax [2] is reported as 7.83 ± 1.73 pmol/min/mg protein.
In the case of [^3H]dopamine [DA], the Km [2] is reported as 0.24 ± 0.04 µM, the Vmax [2] is reported as 2.91 ± 0.47 pmol/min/mg protein and the Vmax/Km ratio ([3]; ref Hellmann et al. [11]) is reported as 2.10 ml/min/g wet. For the same molecule, the Km ([4]; ref Hellmann et al. [11]) was 0.69 µM and the Vmax ([4]; ref Hellmann et al. [11]) was 1.45 nmol/min/g wet.
Molecule `N=C(N)NCCc1ccc(O)cc1` [PHPG, [^11C]para-hydroxyphenethylguanidine] has a Ki [5, 7] of 1.9 ± 0.2 µM and a Km [2] of 0.52 ± 0.06 µM.
In the case of `N=C(N)NCc1cccc(I)c1` [MIBG, [^131I]metaiodobenzylguanidine], the Km ([4]; ref DeGrado et al. [15]) is given as 0.052 µM.
In the case of `N=C(N)NCCc1cc(O)ccc1F` [6F-MHPG, [^11C]6-fluoro-meta-hydroxyphenethylguanidine], the Ki [5, 7] is reported as 17.7 ± 0.5 µM and the Km [2] is reported as 2.86 ± 0.43 µM.
With [^11C]-(−)-meta- hydroxyephedrine the Ki [5, 7] was 43.2 ± 1.8 µM, the Km [2] was 0.48 ± 0.08 µM and the Vmax [2] was 5.43 ± 0.71 pmol/min/mg protein. For the same molecule, the “log P” value [6] was 0.3.
In the case of `CNC[C@H](O)c1ccc(O)c(O)c1` [EPI, [^11C]-(−)-epinephrine], the Ki [5] is given as 68.4 ± 7.6 µM, the “Km increase relative to NE” value ([2]; C6-hNET cells, comparator NE) is given as 11 fold and the “log P” value [6] is given as −1.30.
For `NC(N)=NCc1cccc([76Br])c1` [MBBG, [^76Br]-meta-bromobenzylguanidine], the Vmax/Km ratio ([3]; ref Raffel et al. [16]) is listed as 3.0 ± 1.2 ml/min/g wet and the Vmax ([4]; ref Raffel et al. [16]) is listed as 0.33 ± 0.10 nmol/min/g wet.
With `N=C(N)NCCc1ccc(F)c(O)c1` [4F-MHPG, [^11C]4-fluoro-meta-hydroxyphenethylguanidine] the Ki [5, 7] was 5.6 ± 0.5 µM, the “Km increase relative to MHPG” value ([2]; C6-hNET cells, comparator MHPG) was 5 fold and the Km [2] was 2.57 ± 0.35 µM. The Vmax [2] was 7.46 ± 0.64 pmol/min/mg protein.
Work on `N=C(N)NCC(O)c1cccc(O)c1` (single isomer, unassigned; (-)) [GMO, (−)-N-[^11C]guanyl-meta-octopamine] yielded a Ki [5, 7] of 20.3 ± 2.5 µM and a Km [2] of 4.43 ± 0.31 µM.
In the case of `N=C(N)NCc1cccc([131I])c1` [MIBG, [^131I]metaiodobenzylguanidine], the Vmax/Km ratio ([3]; ref DeGrado et al. [15]) is listed as 4.4 ml/min/g wet and the Vmax ([4]; ref DeGrado et al. [15]) is listed as 0.23 nmol/min/g wet.
In the case of `N=[11C](N)NCC(O)c1cccc(O)c1` (single isomer, unassigned; (-)) [GMO, (−)-N-[^11C]guanyl-meta-octopamine], the “Km increase relative to MHPG” value ([2]; C6-hNET cells, comparator MHPG) is reported as 6 fold, the “Vmax decrease relative to MHPG” value ([2]; C6-hNET cells, comparator MHPG) is reported as 30% and the “Vmax/Km ratio slower than for MHPG” value ([2]; C6-hNET cells, comparator MHPG) is reported as ~ 9 times slower. The Vmax [2] was 5.57 ± 0.30 pmol/min/mg protein.
For `NC[C@H](O)c1ccc(O)c(O)c1` [NE, [^3H]-(−)-norepinephrine], the Km ([4]; ref Iversen [14]) is given as 0.27 µM and the Vmax ([4]; ref Iversen [14]) is given as 1.18 ± 0.12 nmol/min/g wet.
In the case of `N=[11C](N)NCCc1ccc(O)cc1` [PHPG, [^11C]para-hydroxyphenethylguanidine], the Vmax [2] is reported as 3.31 ± 0.40 pmol/min/mg protein.
In the case of `NC(N)=NCc1cccc(Br)c1` [MBBG, [^76Br]-meta-bromobenzylguanidine], the Km ([4]; ref Raffel et al. [16]) is given as 0.11 ± 0.03 µM.
Molecule `N=C(N)NCCc1cccc(O)c1` [MHPG, [^11C]meta-hydroxyphenethylguanidine] has a Ki [5, 7] of 4.9 ± 0.5 µM and a Km [2] of 0.73 ± 0.2 µM.
For `N=[11C](N)NCCc1cc(O)ccc1F` [6F-MHPG, [^11C]6-fluoro-meta-hydroxyphenethylguanidine], the “Km increase relative to MHPG” value ([2]; C6-hNET cells, comparator MHPG) was ~ 5 fold, the “Vmax decrease relative to MHPG” value ([2]; C6-hNET cells, comparator MHPG) was ~ 50% and the “Vmax/Km as percentage of the value for MHPG” value ([2]; C6-hNET cells, comparator MHPG) was ~ 12%. It also gave a Vmax [2] of 4.06 ± 0.66 pmol/min/mg protein.
